Measured values: ChEMBL document CHEMBL1131050, “Benzoxazole derivatives as novel 5-HT3 receptor partial agonists in the gut” (J Med Chem, 1998)

How the values were obtained:
[1] = system: 5-HT3 receptor (Cavia porcellus); assay: Potency of partial agonist action given by concentration producing 50% of individual maximal contraction of isolated guinea pig ileum
[2] = molecular target: T1, Serotonin 3 (5-HT3) receptor (Rattus norvegicus, UniProt P35563+Q9JJ16); assay: Binding affinity for 5-hydroxytryptamine 3 receptor in rat cerebral cortex, determined by displacement of [3H]GR-65630; format: tissue-based
T1 sequence (P35563 whole entry): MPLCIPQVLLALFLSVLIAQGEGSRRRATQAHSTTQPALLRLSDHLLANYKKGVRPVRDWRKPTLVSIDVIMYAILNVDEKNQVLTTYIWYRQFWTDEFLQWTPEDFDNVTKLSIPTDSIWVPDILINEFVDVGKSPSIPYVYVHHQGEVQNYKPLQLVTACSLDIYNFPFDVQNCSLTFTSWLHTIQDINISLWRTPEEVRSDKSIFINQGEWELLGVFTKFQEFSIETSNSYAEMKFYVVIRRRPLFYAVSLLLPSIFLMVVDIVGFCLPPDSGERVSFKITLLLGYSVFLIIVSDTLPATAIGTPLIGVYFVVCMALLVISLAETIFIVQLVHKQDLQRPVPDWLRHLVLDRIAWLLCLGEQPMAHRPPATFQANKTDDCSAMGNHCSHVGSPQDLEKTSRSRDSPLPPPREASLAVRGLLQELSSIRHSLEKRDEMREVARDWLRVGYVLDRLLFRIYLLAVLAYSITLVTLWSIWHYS
T1 sequence (Q9JJ16 whole entry): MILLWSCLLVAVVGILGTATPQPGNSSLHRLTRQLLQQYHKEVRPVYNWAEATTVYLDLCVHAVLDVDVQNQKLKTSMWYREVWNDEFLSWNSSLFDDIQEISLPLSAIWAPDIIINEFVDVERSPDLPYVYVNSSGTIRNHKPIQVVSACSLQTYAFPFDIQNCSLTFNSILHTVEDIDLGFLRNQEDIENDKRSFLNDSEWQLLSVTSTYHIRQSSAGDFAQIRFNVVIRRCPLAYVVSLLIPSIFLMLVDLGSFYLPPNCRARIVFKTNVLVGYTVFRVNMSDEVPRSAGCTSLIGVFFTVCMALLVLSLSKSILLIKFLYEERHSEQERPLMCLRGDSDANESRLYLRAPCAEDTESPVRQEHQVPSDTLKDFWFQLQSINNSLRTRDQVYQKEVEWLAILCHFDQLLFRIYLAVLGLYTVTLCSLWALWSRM
Summary of the method: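 Membranes from cortex of male Wistar rats (250–300 g); 0.04 mg membrane incubated with 0.2 nM […], 60 min, 22 °C; filtration, three washes, filter counting. Nonspecific binding defined with 1 mM ICS205-930. Six replicates per dose; displacement curves fitted by nonlinear regression to give IC50, converted to Ki by Cheng–Prusoff.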

[3] = system: 5-HT3 receptor (Cavia porcellus); assay: Maximal partial agonist activity at 5-hydroxytryptamine 3 receptor of isolated guinea pig ileum as ratio to 5-HT response
Mus musculus [4] = assay: Transition time (time required to evacuate the glass bead) in the distal colon in mice at dose 0.3 mg/kg; format: functional
Summary of the method: (§1)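 Male mice fasted 4 h. Compound given sc 20 min before a 3 mm glass bead was inserted 3 cm into the distal colon; time to expel the bead was recorded. 8 animals per group, mean ± SEM. Compared with control by ANOVA followed by Steel's multiple range test, p < 0.05.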

Mus musculus [5] = assay: Transition time (time required to evacuate the glass bead) in the distal colon in mice at dose 1 mg/kg; format: functional
Summary of the method: as §1

Mus musculus [6] = assay: Transition time (time required to evacuate the glass bead) in the distal colon in mice at dose 3 mg/kg; format: functional
Summary of the method: as §1

[7] = molecular target: Beta-2 adrenergic receptor (Canis lupus familiaris) (UniProt P54833); assay: Inhibitory activity against non-selective beta adrenergic receptor using [3H]DHA as radioligand at 10e-5 M concentration
Chain of Beta-2 adrenergic receptor (Canis lupus familiaris) (P54833 whole entry, looked up): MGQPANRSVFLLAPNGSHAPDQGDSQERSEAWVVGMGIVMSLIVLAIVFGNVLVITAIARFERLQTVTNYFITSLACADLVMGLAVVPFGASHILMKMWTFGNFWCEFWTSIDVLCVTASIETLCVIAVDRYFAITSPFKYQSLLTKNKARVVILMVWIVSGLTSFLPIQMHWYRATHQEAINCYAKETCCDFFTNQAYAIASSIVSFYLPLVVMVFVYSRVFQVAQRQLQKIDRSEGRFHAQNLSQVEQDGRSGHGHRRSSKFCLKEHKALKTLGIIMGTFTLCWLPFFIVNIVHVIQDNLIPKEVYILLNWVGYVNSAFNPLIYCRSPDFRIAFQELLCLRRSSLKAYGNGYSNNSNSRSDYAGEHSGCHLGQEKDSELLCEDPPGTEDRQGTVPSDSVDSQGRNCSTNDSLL

Rattus norvegicus = species: Rattus norvegicus; assay: Inhibitory dose against 5-HT-Evoked Bezold-Jarisch (B-J) reflex in rats; format: functional; conditions: read-out: ID50 (the source's name)
[8] = system: Alpha-1 adrenergic receptor (Rattus norvegicus); assay: Inhibitory activity against Alpha-1 adrenergic receptor using [3H]prazosin as radioligand at 10e-5 M concentration
[9] = molecular target: T1, Serotonin 3 (5-HT3) receptor; assay: Binding affinity for 5-hydroxytryptamine 3 receptor was determined by measuring displacement of [3H]GR-65630 from rat brain cortices
[10] = molecular target: D(2) dopamine receptor (Homo sapiens) (UniProt P14416); assay: Inhibitory activity against Dopamine receptor D2 using [3H]-spiperone as radioligand at 10e-5 M concentration
Chain of D(2) dopamine receptor (Homo sapiens) (P14416 whole entry): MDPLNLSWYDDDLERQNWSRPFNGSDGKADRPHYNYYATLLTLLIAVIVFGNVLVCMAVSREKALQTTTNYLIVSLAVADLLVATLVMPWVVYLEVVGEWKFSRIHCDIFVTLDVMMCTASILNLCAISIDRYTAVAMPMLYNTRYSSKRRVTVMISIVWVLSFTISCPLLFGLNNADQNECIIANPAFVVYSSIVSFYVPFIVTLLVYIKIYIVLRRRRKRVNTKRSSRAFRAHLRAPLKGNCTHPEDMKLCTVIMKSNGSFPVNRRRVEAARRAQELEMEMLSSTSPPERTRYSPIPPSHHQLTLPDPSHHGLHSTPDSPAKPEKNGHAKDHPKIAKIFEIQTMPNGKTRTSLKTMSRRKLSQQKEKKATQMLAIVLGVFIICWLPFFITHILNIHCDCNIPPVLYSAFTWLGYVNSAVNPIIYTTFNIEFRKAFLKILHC

[11] = molecular target: T2, 5-hydroxytryptamine receptor 1A (Mus musculus) (UniProt Q64264); assay: Inhibitory activity against 5-hydroxytryptamine 1A receptor using [3H]8-OH-DPAT as radioligand at 10e-5 M concentration
T2 sequence (whole entry): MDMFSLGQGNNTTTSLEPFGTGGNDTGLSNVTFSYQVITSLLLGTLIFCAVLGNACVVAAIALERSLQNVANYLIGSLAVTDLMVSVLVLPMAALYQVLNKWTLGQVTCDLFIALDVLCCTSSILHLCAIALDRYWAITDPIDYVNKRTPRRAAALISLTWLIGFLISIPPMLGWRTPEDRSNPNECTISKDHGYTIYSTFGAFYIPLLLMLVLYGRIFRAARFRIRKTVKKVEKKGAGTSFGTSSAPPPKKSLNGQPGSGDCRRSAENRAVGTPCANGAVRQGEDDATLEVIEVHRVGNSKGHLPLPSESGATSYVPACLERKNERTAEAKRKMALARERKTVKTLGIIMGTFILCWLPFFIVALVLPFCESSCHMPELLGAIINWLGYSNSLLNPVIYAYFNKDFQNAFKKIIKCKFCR

[12] = system: Alpha-2 adrenergic receptor (Rattus norvegicus); assay: Inhibitory activity against Alpha-2 adrenergic receptor using [3H]rauwolscine as radioligand at 10e-5 M concentration
[13] = molecular target: 5-hydroxytryptamine receptor 2A (Bos taurus) (UniProt Q75Z89); assay: Inhibitory activity against 5-hydroxytryptamine 2 receptor using [3H]-ketanserin as radioligand at 10e-5 M concentration
Chain of 5-hydroxytryptamine receptor 2A (Bos taurus) (Q75Z89 whole entry): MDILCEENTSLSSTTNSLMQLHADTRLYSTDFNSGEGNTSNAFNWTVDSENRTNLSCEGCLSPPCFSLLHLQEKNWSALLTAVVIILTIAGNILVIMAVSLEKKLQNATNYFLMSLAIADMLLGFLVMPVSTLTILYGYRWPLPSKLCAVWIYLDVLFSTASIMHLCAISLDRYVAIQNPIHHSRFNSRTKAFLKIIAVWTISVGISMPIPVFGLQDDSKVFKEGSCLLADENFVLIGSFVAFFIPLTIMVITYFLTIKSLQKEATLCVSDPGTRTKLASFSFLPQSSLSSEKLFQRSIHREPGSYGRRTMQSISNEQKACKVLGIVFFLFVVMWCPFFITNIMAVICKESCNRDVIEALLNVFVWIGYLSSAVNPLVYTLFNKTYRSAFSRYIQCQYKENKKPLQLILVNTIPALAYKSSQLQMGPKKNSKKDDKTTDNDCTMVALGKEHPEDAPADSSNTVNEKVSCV

[14] = molecular target: D(1A) dopamine receptor (Mus musculus) (UniProt Q61616); assay: Inhibitory activity against Dopamine receptor D1 using [3H]SCH-23390 as radioligand at 10e-5 M concentration at 10e-5 M concentration
Chain of D(1A) dopamine receptor (Mus musculus) (Q61616 whole entry): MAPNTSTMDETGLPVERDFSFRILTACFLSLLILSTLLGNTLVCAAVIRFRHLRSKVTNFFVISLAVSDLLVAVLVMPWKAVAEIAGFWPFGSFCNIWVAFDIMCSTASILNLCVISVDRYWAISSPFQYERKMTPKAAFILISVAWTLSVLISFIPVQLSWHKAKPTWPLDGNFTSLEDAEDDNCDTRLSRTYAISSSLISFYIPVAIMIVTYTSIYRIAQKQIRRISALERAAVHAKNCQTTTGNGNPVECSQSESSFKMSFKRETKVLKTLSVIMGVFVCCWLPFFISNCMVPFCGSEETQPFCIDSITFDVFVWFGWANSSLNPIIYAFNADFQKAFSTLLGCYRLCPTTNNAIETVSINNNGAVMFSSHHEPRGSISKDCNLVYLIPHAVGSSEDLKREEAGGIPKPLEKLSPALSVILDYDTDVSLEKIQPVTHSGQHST

Mus musculus [15] = assay: Inhibitory activity against 5-HT evoked diarrhea in mice, sc; format: functional; conditions: read-out: ID50 (the source's name)
Mus musculus [16] = assay: Transition time (time required to evacuate the glass bead) in the distal colon in mice at dose 30 mg/kg; format: functional
Summary of the method: as §1

[17] = molecular target: T3, 5-hydroxytryptamine receptor 1F (Rattus norvegicus) (UniProt P30940); assay: Inhibitory activity against 5-hydroxytryptamine 1 receptor using [3H]5-HT as radioligand at 10e-5 M concentration
T3 sequence (whole entry): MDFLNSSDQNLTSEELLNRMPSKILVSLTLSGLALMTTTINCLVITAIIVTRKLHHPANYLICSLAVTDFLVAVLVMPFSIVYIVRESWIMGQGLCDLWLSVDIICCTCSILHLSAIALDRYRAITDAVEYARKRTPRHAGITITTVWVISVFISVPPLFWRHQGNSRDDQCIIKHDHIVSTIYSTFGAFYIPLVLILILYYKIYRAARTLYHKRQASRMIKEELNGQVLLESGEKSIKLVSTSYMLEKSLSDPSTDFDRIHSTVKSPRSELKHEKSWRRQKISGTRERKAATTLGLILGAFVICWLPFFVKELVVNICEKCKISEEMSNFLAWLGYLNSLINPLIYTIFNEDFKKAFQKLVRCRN

[18] = molecular target: GABA-A receptor; anion channel (Homo sapiens) (UniProt P14867+P47870+P18507+P28472+P48169+Q99928+Q9UN88+P34903+O00591+O14764+Q8N1C3+P18505+P78334+P47869+P31644+Q16445); assay: Inhibition of [3H]flunitrazepam binding to GABA-A central benzodiazepine receptor at 10e-5 M; format: protein-complex assay

Row | SMILES | pD2 [1] | inhibition at 10^-7 M [2] [%] | IA [3] | further results
1 | Cc1cc2oc(N3CCN(C)CC3)nc2cc1Cl | 6.28 | 95 | 0.28 | 
2 | Cc1cccc2oc(N3CCN(C)CC3)nc12 | < 5 | 25 |  | 
3 | CN1CCN(c2nc3cc(Cl)cc(Cl)c3o2)CC1 | 6.51 | 62 | 0.14 | 
4 | Cc1ccc2oc(N3CCN(C)CC3)nc2c1 | 6 | 83 | 0.72 | 
5 | Cc1c(Cl)cc2nc(N3CCN(C)CC3)oc2c1Cl | 6.64 | 96 | 0.1 | 
6 | CN1CCN(c2nc3ccccc3o2)CC1 | 5.01 | 55 | 0.62 | 
7 | Cc1cccc2nc(N3CCN(C)CC3)oc12 | 5.46 | 77 | 0.58 | 
8 | CN1CCN(c2nc3cc(C(F)(F)F)ccc3o2)CC1 | < 5 | 22 |  | 
9 | Cc1cc(C)c2oc(N3CCN(C)CC3)nc2c1 | 6.32 | 94 | 0.62 | 
10 | Cc1cc2nc(N3CCN(C)CC3)oc2cc1C | 6.16 | 32 | 0.66 | 
11 | CN1CCN(c2nc3cc(F)ccc3o2)CC1 | 5.57 | 91 | 0.64 | 
12 | CN1C2CCCC1CC(NC(=O)c1nn(C)c3ccccc13)C2 (stereo not given) [GRANISETRON] |  |  |  | Time (Mus musculus [4]): 373 s; Time (Mus musculus [5]): 614 s; Time (Mus musculus [6]): 827 s
13 | c1ccc2oc(C3CCNCC3)nc2c1 | 5.59 | 39 | 0.31 | 
14 | CN1CCCN(c2nc3ccccc3o2)CC1 | 6.03 | 86 | 0.54 | 
15 | c1ccc2oc(N3CCNCC3)nc2c1 |  | 83 |  | 
16 | c1ccc2oc(N3CCCCC3)nc2c1 | < 5 |  |  | 
17 | Cc1cc(Cl)cc2nc(N3CCCN(C)CC3)oc12 | 7.76 | 98 | 0.12 | inhibition [7]: 24%; Time (Mus musculus [4]): 262.6 s; ED50 (Rattus norvegicus): 0.0876 mg/kg; inhibition [8]: 22%; Ki [9]: 1.1 nM; inhibition [10]: 5%; Time (Mus musculus [6]): 357.2 s; inhibition [11]: -3%; inhibition [12]: 33%; inhibition [13]: 23%; inhibition [14]: 18%; ED50 (Mus musculus [15]): 0.3 mg/kg; Time (Mus musculus [16]): 328.8 s; inhibition [17]: 14%; inhibition [18]: 12%
18 | CN1CCN(c2nc3cc(Br)ccc3o2)CC1 | 6.21 | 92 | 0.48 | 
19 | Cc1ccc2nc(N3CCN(C)CC3)oc2c1 | 5.15 | 74 | 0.85 | 
20 | CCc1ccc2oc(N3CCN(C)CC3)nc2c1 | < 5 | 11 |  | 
21 | Cc1c(Cl)cc2nc(N3CCN(C)CC3)oc2c1C | 6.67 | 101 | 0.14 | 
22 | CN1CCN(c2nc3cc(Cl)ccc3o2)CC1 | 6.07 | 94 | 0.5 | 
23 | Cc1cc(Cl)cc2nc(N3CCN(C)CC3)oc12 | 6.7 | 85 | 0.24 | 
24 | CN1CCCN(c2nc3cc(Cl)ccc3o2)CC1 | 7 | 87 | 0.31 | 
